Assay outcomes as filed in PubChem BioAssay.
This is a sample that favours compounds with a hit; in the whole collection about 2.3% have one here.
TRPC6 inhibitor = inhibitors of mouse TRPC6 channel; AID 2553; B-score at 10 µM; HEK293-TRPC6, membrane potential dye, ACh-evoked depolarization; stronger effect = lower value; Q61143; 1.1% of 310,000 active;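 active = B-score under library mean minus 3 SD, initial fluorescence not abnormally high, positive integrated signal ratio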;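 note: B-score derived from integrated fluorescence ratio over the kinetic read; more negative B-score means stronger inhibition of depolarization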
TRPC6 act = activates the mouse TRPC6 cation channel; Q61143; 0.13% of 310,000 active; AID 2550; B-score at 10 µM; HEK293-TRPC6 membrane potential dye fluorescence; stronger effect = higher value;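 active = B-score of the integrated fluorescence ratio above library mean plus 3 SD, and starting fluorescence ratio within library mean plus 5 SD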;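 note: higher score means more depolarization so channel activation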
TRPC4 block = inhibitors of mouse TRPC4 channel; Q9QUQ5; HEK293 TRPC4beta/mu-opioid, DAMGO-evoked Fluo4 calcium flux; stronger effect = lower value; B-score at 10 µM; 0.39% of 300,000 active; AID 2247;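 active = B-score over 3 SD under the library average, no early fluorescence shift, positive overall ratio signal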
Target sequence (Q9QUQ5 whole entry, looked up): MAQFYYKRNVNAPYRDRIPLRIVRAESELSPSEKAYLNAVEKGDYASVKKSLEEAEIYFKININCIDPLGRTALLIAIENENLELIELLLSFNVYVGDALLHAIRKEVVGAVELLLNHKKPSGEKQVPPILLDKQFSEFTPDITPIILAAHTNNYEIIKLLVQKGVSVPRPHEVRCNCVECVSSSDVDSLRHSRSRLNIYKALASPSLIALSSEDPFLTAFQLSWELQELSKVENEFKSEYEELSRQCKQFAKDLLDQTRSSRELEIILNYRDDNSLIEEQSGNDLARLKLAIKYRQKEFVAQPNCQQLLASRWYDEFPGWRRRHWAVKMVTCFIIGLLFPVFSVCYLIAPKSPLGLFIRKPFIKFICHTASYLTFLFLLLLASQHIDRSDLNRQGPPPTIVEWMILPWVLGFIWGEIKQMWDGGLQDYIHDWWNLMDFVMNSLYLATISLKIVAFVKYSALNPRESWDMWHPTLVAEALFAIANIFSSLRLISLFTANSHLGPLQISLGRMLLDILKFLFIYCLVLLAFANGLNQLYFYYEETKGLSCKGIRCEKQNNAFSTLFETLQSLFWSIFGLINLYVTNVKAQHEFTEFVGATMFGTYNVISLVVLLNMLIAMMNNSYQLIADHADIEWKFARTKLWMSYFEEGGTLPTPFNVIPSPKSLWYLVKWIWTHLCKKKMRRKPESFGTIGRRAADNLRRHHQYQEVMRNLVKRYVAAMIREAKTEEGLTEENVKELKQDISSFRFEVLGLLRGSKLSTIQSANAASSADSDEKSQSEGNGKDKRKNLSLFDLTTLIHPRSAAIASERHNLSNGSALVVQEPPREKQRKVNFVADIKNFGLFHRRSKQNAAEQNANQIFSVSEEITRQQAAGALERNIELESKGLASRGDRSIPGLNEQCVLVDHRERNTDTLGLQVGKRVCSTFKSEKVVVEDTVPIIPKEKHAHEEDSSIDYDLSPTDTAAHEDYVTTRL
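Assay system: TRPC4beta/mu-opioid receptor HEK293 cell line; compound dosing: single concentration per test compound; detection: Fluo4 Ca2+ flux fluorescence; evaluation: per-well B score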
TRPC4 agonist = TRPC4 (mouse) channel activation | Q9QUQ5 | HEK293 TRPC4beta/mu-opioid, Fluo4 calcium fluorescence; stronger effect = higher value | B-score at 10 µM | 0.49% of 310,000 active;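 active = B-score above 5 SD of library B-scores, and initial fluorescence ratio not above library mean plus 5 SD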;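 note: positive B-score marks a calcium rise read as TRPC4 activation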
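Technique: kinetic Fluo4 calcium fluorescence; Test system: TRPC4beta and mu-opioid receptor HEK293 stable cells; Measure: B-scored integrated calcium fluorescence ratio; Benchmarks: low control buffer alone, high control maximal DAMGO; Schedule: 45 min room-temperature Fluo4 loading, 110 s read.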
TRPC4 potent = allosterically enhances the mouse TRPC4 cation channel; B-score at 10 µM; Q9QUQ5; 0.42% of 310,000 active; HEK293 TRPC4beta/mu-opioid, DAMGO EC20, Fluo-4 Ca2+ flux; stronger effect = higher value;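 active = B-score of calcium response area above 5 SD of library B-scores, with initial fluorescence ratio within 5 SD of library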
TRPC4 sel inh 2 = mouse TRPC4 off-target activity of TRPC6 inhibitors, second screen; shares compounds with TRPC6 inhibitor; HEK293 TRPC4/MOR, membrane potential dye fluorescence; channel activated by saturating DAMGO dose; inhibition, % at 10 µM; 42% of 920 active; AID 2776;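 active = compounds whose fluorescence signal differed from control wells by over 3 SD, either direction, in both duplicate plates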
TRPC4 spec = mouse TRPC4 off-target activity of TRPC6 inhibitors. AID 2777. shares compounds with TRPC6 inhibitor. 61% of 920 active. activity change, negative = inhibition, % at 10 µM. HEK293 TRPC4/mu-opioid, membrane potential fluorescence;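 active = rise or fall in signal beyond 3 SD of buffer-only wells in both replicate plates, either sign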;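 note: integrated kinetic ratio of fluorescence range over baseline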
HEK293 MPD ctr 2-1 = second counter-screen for TRPC6 inhibitors: parental HEK293 cells; signal change vs control, % at 10 µM; 31% of 920 active; shares compounds with TRPC6 inhibitor; parental HEK293 membrane potential dye fluorescence; maximal acetylcholine challenge after compound addition;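 active = membrane potential signal moving either way by over 3 SD of the maximum-effect control, in both duplicate plates, meaning non-specific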
HEK293 MPD ctr-1 = checks TRPC6 inhibitor effects in parental HEK293 cells. AID 2780. 60% of 920 active. parental HEK293 membrane potential dye fluorescence. shares compounds with TRPC6 inhibitor. membrane potential signal change, % at 10 µM;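 active = membrane potential signal shifting up or down by more than 3 SD of buffer-only wells, on both duplicate plates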
HEK293 MPD ctr-2 = counter-screen for TRPC6 modulators: effect in parental HEK293 cells; shares compounds with TRPC6 inhibitor; membrane potential dye fluorescence; membrane potential signal change, % at 10 µM; 51% of 2,400 active; AID 488924;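 active = membrane potential signal moves up or down beyond 5 SD from buffer-only wells, on both duplicate plates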
HEK293 MPD ctr 2-2 = second counter-screen for TRPC6 modulators: effect in parental HEK293 cells; 14% of 2,400 active; inhibition, % at 10 µM; shares compounds with TRPC6 inhibitor; AID 488926; membrane potential dye fluorescence; after compound, maximal acetylcholine stimulation;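 active = membrane potential signal drops by more than 5 SD from the mean control signal, in both duplicate plates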
TRPC4 ctr mod = mouse TRPC4 off-target activity of TRPC6 modulators. 69% of 2,400 active. HEK293 TRPC4/mu-opioid, membrane potential fluorescence. AID 488927. percent change from control (negative = decrease, positive = increase), % at 10 µM. shares compounds with TRPC6 inhibitor;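 active = membrane potential signal moved up or down beyond 5 SD of buffer control wells, in both duplicate plates, actives on both sides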
TRPC4 ctr inh 2 = second selectivity test of TRPC6 modulators against mouse TRPC4. shares compounds with TRPC6 inhibitor. HEK293 TRPC4/mu-opioid, membrane potential dye fluorescence; stimulated with maximal-effect DAMGO. inhibition, % at 10 µM. 55% of 2,400 active;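 active = drop in membrane potential signal beyond 5 SD of the control wells in both duplicate plates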;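 note: TRPC4 counter screen for TRPC6 hits run under conditions tuned for TRPC6 not TRPC4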
TRPC6 block conf = mouse TRPC6 inhibitor confirmation | HEK293-TRPC6, membrane potential dye, ACh-evoked depolarization | AID 488960 | 43% of 3,300 active | shares compounds with TRPC6 inhibitor | inhibition, % at 10 µM;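 active = fluorescence ratio falls more than 5 SD below the full-stimulation control mean, in both duplicate runs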;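 note: integrated fluorescence ratio of peak minus minimum over baseline after agonist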
TRPC6 act conf = mouse TRPC6 activator confirmation. activation, % at 10 µM. HEK293-TRPC6 membrane potential dye fluorescence, FDSS. shares compounds with TRPC6 inhibitor. 11% of 2,800 active. AID 488961;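 active = ratio signal rise beyond 5 SD above unstimulated control wells' mean, seen in both duplicate runs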
Each line names hits and unclear results; the compound was inactive in the other large screens (follow-up assays come after a bar, where shown).

CCOC(=O)Nc1nc2ccccc2s1	none
Cc1nonc1NC(=O)CSc1ccccn1	TRPC6 inhibitor -5.66 | HEK293 MPD ctr-2 inactive | HEK293 MPD ctr 2-2 inactive | TRPC4 ctr mod inactive | TRPC4 ctr inh 2 inactive | TRPC6 block conf inactive | TRPC6 act conf inactive
O=C(CSc1nnc(NC(=O)C2CC2)s1)Nc1ccc2c(c1)OCCO2	none
CC(C)N1CCc2c(sc(NC(=S)NC(=O)c3ccccc3)c2C#N)C1	TRPC6 act 48, TRPC4 agonist 71 | HEK293 MPD ctr-2 inactive | HEK293 MPD ctr 2-2 inactive | TRPC4 ctr mod 8.0% | TRPC4 ctr inh 2 inactive | TRPC6 block conf inactive | TRPC6 act conf inactive
CN1CCN(c2nc(-c3cccc([N+](=O)[O-])c3)nc3ccccc23)CC1	TRPC6 inhibitor -6.1 | HEK293 MPD ctr-2 -206% | HEK293 MPD ctr 2-2 inactive | TRPC4 ctr mod -43% | TRPC4 ctr inh 2 63% | TRPC6 block conf 54% | TRPC6 act conf inactive
Cc1ccccc1OCC(O)CN1CCN(CCN2C(=O)c3cccc4cccc(c34)C2=O)CC1 (stereo unspecified)	TRPC6 inhibitor -5.23 | HEK293 MPD ctr-2 inactive | HEK293 MPD ctr 2-2 inactive | TRPC4 ctr mod -18.0% | TRPC4 ctr inh 2 82.0% | TRPC6 block conf 59.0% | TRPC6 act conf inactive
CCOC(=O)c1cnc2c(ccc3ccccc32)c1NCCN(C)C	TRPC6 inhibitor -6.79 | TRPC4 sel inh 2 74.5% | TRPC4 spec -14.3% | HEK293 MPD ctr 2-1 inactive | HEK293 MPD ctr-1 -232.5% | TRPC6 block conf inactive | TRPC6 act conf inactive
COc1ccc(NC(=S)N(CCCN2CCC(C)CC2)Cc2cccs2)cc1Cl	TRPC6 inhibitor -6 | HEK293 MPD ctr-2 inactive | HEK293 MPD ctr 2-2 inactive | TRPC4 ctr mod inactive | TRPC4 ctr inh 2 84% | TRPC6 block conf 48% | TRPC6 act conf inactive
Cc1ccc(N=Cc2c(O)n(C)c(=O)n(C)c2=O)nc1	TRPC6 inhibitor -5.6 | HEK293 MPD ctr-2 inactive | HEK293 MPD ctr 2-2 inactive | TRPC4 ctr mod -15% | TRPC4 ctr inh 2 inactive | TRPC6 block conf inactive | TRPC6 act conf inactive
CN(C)c1ccc(Nc2nc(N)c3ccccc3n2)cc1	TRPC6 inhibitor -7.3 | HEK293 MPD ctr-2 -182% | HEK293 MPD ctr 2-2 90% | TRPC4 ctr mod -45% | TRPC4 ctr inh 2 86% | TRPC6 block conf 84% | TRPC6 act conf inactive
COc1ccc(-c2nc3cccc(C)n3c2NCC2CCCO2)cc1O (stereo unspecified)	TRPC6 inhibitor -6.05 | HEK293 MPD ctr-2 -231.5% | HEK293 MPD ctr 2-2 inactive | TRPC4 ctr mod -41.5% | TRPC4 ctr inh 2 46.5% | TRPC6 block conf 45.0% | TRPC6 act conf inactive
Oc1ccc(-c2cn3ccccc3n2)cc1O	none
CC(C)C(NC(=O)c1ccccc1)c1nnc(SCC(=O)NC2CCCC2)n1C (stereo unspecified)	none
Cc1ccc(C(=O)NNC(=O)c2cccc(C)c2)cc1	none
O=C(Nc1ccc(S(=O)(=O)N2CCCCC2c2cccnc2)cc1)c1c(F)cccc1F (stereo unspecified)	TRPC6 inhibitor -5.06 | HEK293 MPD ctr-2 inactive | HEK293 MPD ctr 2-2 inactive | TRPC4 ctr mod inactive | TRPC4 ctr inh 2 inactive | TRPC6 block conf inactive | TRPC6 act conf inactive
CCN(CC)C(=O)C1CCCN(C(=O)CCn2nnnc2CN2CCOCC2)C1 (stereo unspecified)	none
CCOc1ccc(Br)cc1/C=N/O	TRPC6 inhibitor -5.9, TRPC6 act 16, TRPC4 block -6 | HEK293 MPD ctr-2 124% | HEK293 MPD ctr 2-2 inactive | TRPC4 ctr mod 22% | TRPC4 ctr inh 2 inactive | TRPC6 block conf 58% | TRPC6 act conf 132%
CCN(CC)C(=O)N1c2ccccc2CC(N(CC)CC)c2ccccc21 (stereo unspecified)	TRPC6 inhibitor -5.2 | HEK293 MPD ctr-2 220% | HEK293 MPD ctr 2-2 inactive | TRPC4 ctr mod 39% | TRPC4 ctr inh 2 inactive | TRPC6 block conf inactive
CCCCn1c(SCC(=O)Nc2cccc(OC)c2)nc2ccc(N3CCOCC3)cc2c1=O	none
CN(C)CCn1c(=S)[nH]c2ncccc2c1=O	none
Cc1ccc(Nc2nc(N)c3ccccc3n2)cc1Cl	TRPC6 inhibitor -6.5 | HEK293 MPD ctr-2 -128% | HEK293 MPD ctr 2-2 83% | TRPC4 ctr mod -35% | TRPC4 ctr inh 2 79% | TRPC6 block conf 75% | TRPC6 act conf inactive
O=C(Nc1ccc(F)cc1F)N1CCCCCC1	none
COCCNC(=S)Nc1ccc2nc(N3CCCC3)cc(C)c2c1	TRPC6 inhibitor -6.16 | HEK293 MPD ctr-2 -135.0% | HEK293 MPD ctr 2-2 82.0% | TRPC4 ctr mod -26.0% | TRPC4 ctr inh 2 40.5% | TRPC6 block conf 71.0% | TRPC6 act conf inactive
COC1CCCN(Cc2cn(C)nc2-c2ccc(Oc3ccccc3)cc2)C1 (stereo unspecified)	none
O=[N+]([O-])c1cc(Cl)ccc1N1CCCCC1	none
O=c1oc2ccccc2cc1NCc1ccccc1O	none
CCOC(=O)C1(CCOc2ccccc2)CCN(Cc2ccccc2O)CC1	none
